Data on 19 compounds can be found in ChEMBL document CHEMBL1125489, “Antitumor agents. 134. New shiraiachrome-A- and calphostin-C-related perylene derivatives as cytotoxic and antiviral agents and inhibitors of protein kinase C” (1992).

In brackets after ≈: the same amount, converted by molar mass. Several values for one entry are separate records, joined by “and”; a condition that tells them apart may be missing. Equal entries are not always repeated. Activity calls are given as the source filed them. No cut-off for these calls is given here.

The test system of one experiment is P388. Put plainly: Cytotoxic concentration against P388 tumor cells. The format is functional. To be noted: Mus musculus, read-out: ED50 (the source's name). Put shortly: (§1)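 Tumor cells exposed 3 days to drug at 0.1, 1 and 10 μg/mL. ED50 is the concentration giving 50% reduction in cell number, estimated from the degree of inhibition at these three concentrations.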

Experiment [1] deals with Vero. The experiment in a line: Antiviral activity against HSV-1 in vero cells. In kind it is functional. Particulars: Chlorocebus sabaeus, read-out: ED50. In short, it runs like this:
(§2)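 Confluent Vero cells infected at 3 PFU/cell with HSV-1 (Kos) or HSV-2 (333) in RPMI-1640 with 2% FCS. Drugs added during inoculation as two-fold serial dilutions (final 100, 50, 25, 12.5 μg/mL). Cytopathic effect scored by microscopy after 24 h.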

Experiment [2] deals with Vero. Put plainly: Antiviral activity against HSV-2 in vero cells. In kind it is functional. To be noted: Chlorocebus sabaeus, read-out: ED50. In short, it runs like this: as §2
The target in experiment [3] is T1, Protein kinase C (PKC) (Homo sapiens) (UniProt O94806+P41743+P17252+P05129+Q05655+P05771+Q05513+Q02156+P24723+Q15139+Q04759). The experiment in a line: Inhibition of protein kinase C(PKC). The format is protein assay. In short, it runs like this:
(§3)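 Compound added in DMSO, with DMSO-only controls. Reaction started with PKC (1 μg/mL) and stopped with ice-cold TCA plus BSA. Precipitate collected on GF/C filters and counted by β scintillation.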

A further experiment relates to KB 3-1. The experiment in a line: Cytotoxic concentration against KB tumor cells. To be noted: Homo sapiens, KB 3-1, read-out: ED50. In kind it is functional. In short, it runs like this:
as §1

In experiment [4] the target is T1, Protein kinase C (PKC) (Homo sapiens). Put plainly: Inhibition of protein kinase C(PKC), maximal conc 40 uM. In kind it is protein assay. In short, it runs like this:
as §3

In experiment [5] the test system is A549. Put plainly: Cytotoxic concentration against A-549 tumor cells. The format is functional. To be noted: Homo sapiens, read-out: ED50 (the source's name). In short, it runs like this:
as §1

For the next experiment, the system named is HCT-8. The experiment in a line: Cytotoxic concentration against HCT-8 tumor cells. The format is functional. To be noted: Homo sapiens, read-out: ED50 (the source's name). In short, it runs like this: as §1
Experiment [6] is described as follows: Cytotoxic concentration against RPMI-7951 tumor cells. In kind it is functional. Particulars: Homo sapiens, read-out: ED50 (the source's name). In short, it runs like this:
as §1

Experiment [7] can be described thus: Cytotoxic concentration against TE-671 tumor cells. In kind it is functional. To be noted: Homo sapiens, read-out: ED50 (the source's name). In short, it runs like this:
as §1

Experiment [8] deals with Protein kinase C, PKC; classical/novel (Homo sapiens) (UniProt O94806+P17252+P05129+Q05655+P05771+Q02156+P24723+Q15139+Q04759). The experiment in a line: Inhibition of protein kinase C(PKC), inhibition of phorbol binding by 80-100% at 38 uM. The format is protein assay.
Experiment [9] deals with A549. The experiment in a line: Cytotoxic concentration against A-549 tumor cells; Inactive at 10 ug/mL. The format is functional, cell-based. To be noted: Homo sapiens. Put shortly: as §1

Turning to `COc1c2c3c4c(c(OC)c(=O)c5c(O)cc(OC)c(c6c(OC)cc(O)c(c1=O)c63)c54)[C@@H](C(C)=O)[C@@](C)(O)C2` (stereo in doubt; 2) [HYPOCRELLIN A], the EC50 was determined as 390 µg/mL (≈ 714 µM) in the experiment on P388, 5 µg/mL (≈ 9.15 µM) in the experiment with Vero [1] and 5 µg/mL (≈ 9.15 µM) in the experiment with Vero [2].
As for `O=c1cc(O)c2c3c(O)cc(O)c4c(=O)cc(O)c(c5c(O)cc(O)c1c52)c43`, in [3], the PKC is > 218 µM.
On the same count and under the same terms, in the case of `N=c1cc2c3cc(N)c(O)c4c(O)ccc(c5ccc(O)c(c1=O)c52)c43` it was 95 µM.
In the case of `CCCCCCCCCCCCCCCCCC(=O)Oc1cc2c3cc(OC(=O)CCCCCCCCCCCCCCCCC)c(=O)c4cccc(c5cccc(c1=O)c52)c43`, the EC50 with KB 3-1 worked out at 5.57 µg/mL (≈ 6.57 µM). Also, in experiment [4], the PKC is > 40 µM.
On to `CC(=O)Oc1cc2c3cc(OC(C)=O)c(=O)c4cccc(c5cccc(c1=O)c52)c43`, for which the EC50 in the experiment with A549 [5] worked out at 3840 µg/mL (≈ 9640 µM); in the experiment with HCT-8 it was 560 µg/mL (≈ 1410 µM); with KB 3-1, 0.54 µg/mL (≈ 1.36 µM); in the experiment with P388, 360 µg/mL (≈ 904 µM); in experiment [6], 50 µg/mL (≈ 126 µM); in experiment [7], 680 µg/mL (≈ 1710 µM). The PKC in experiment [3] was 82 µM.
`COc1cc(C(=O)Oc2cc3c4cc(OC(=O)c5cc(OC)c(O)c(OC)c5)c(=O)c5cccc(c6cccc(c2=O)c63)c54)cc(OC)c1O`: the PKC in experiment [4] is > 40 µM.
Consider `CC(=O)/N=c1\ccc2c3ccc(NC(C)=O)c4c(=O)c(OC(C)=O)cc(c5cc(OC(C)=O)c(O)c1c25)c43`, for which, in experiment [3], the PKC was found to be 89 µM.
Turning to `O=c1cc(S(=O)(=O)[O-])c2c3c(S(=O)(=O)[O-])cc(O)c4c(=O)cc(S(=O)(=O)[O-])c(c5c(S(=O)(=O)[O-])cc(O)c1c52)c43.[Na+].[Na+].[Na+].[Na+]`, the EC50 turned out to be 2 µg/mL in the experiment with Vero [1] and 10 µg/mL in the experiment with Vero [2]. Further, the PKC in experiment [3] is 200 µM and > 218 µM.
In the case of `O=c1ccc2c3ccc(O)c4c(=O)ccc(c5ccc(O)c1c52)c43`, in experiment [3], the PKC is > 218 µM.
For `O=c1cc2c3cc(O)c(O)c4cccc(c5cccc(c1=O)c52)c43`, the PKC in experiment [8] was found to be 14 µM.
With `COc1cc(O)c2c(=O)cc(OC)c3c4c(OC)cc(=O)c5c(O)cc(OC)c(c1c23)c54`, the EC50 in the experiment with Vero [1] amounted to 3 µg/mL (≈ 6.91 µM); in the experiment on Vero [2], 15 µg/mL (≈ 34.5 µM). The PKC in [3] was > 218 µM.
Regarding `N=c1cc2c3cc(N)c(O)c4cccc(c5cccc(c1=O)c52)c43`, the PKC in [3] was > 218 µM.
Still for that read-out and setting: in the case of `CC(=O)Oc1cc(O)c2c(=O)cc(OC(C)=O)c3c4c(OC(C)=O)cc(=O)c5c(O)cc(OC(C)=O)c(c1c23)c54` it was > 218 µM.
`CC(=O)Oc1cc2c3cc(OC(C)=O)c(OC(C)=O)c4cccc(c5cccc(c1OC(C)=O)c52)c43`: the EC50 in the experiment with A549 [5] is 5410 µg/mL (≈ 11200 µM); with HCT-8 it was 4160 µg/mL (≈ 8590 µM); with P388 it was 640 µg/mL (≈ 1320 µM); in [6] it was 50 µg/mL (≈ 103 µM); in [7] it was 610 µg/mL (≈ 1260 µM). The PKC in experiment [3] was > 218 µM.
Consider `O=c1ccc2c3ccc(=O)c4cccc(c5cccc1c52)c43`, for which the ED50 result in the experiment on A549 [9] is “inactive”. The EC50 with P388 stood at 4350 µg/mL (≈ 15400 µM); in experiment [6], 8.9 µg/mL (≈ 31.5 µM); in experiment [7] it was 5210 µg/mL (≈ 18500 µM). Also, the PKC in [3] is > 218 µM.
As to `COc1c2c3c4c(c(OC)c(=O)c5c(O)cc(OC)c(c6c(OC)cc(O)c(c1=O)c63)c54)[C@@H](C(C)=O)[C@@](C)(O)C2` (stereo in doubt; 1), the PKC in experiment [8] worked out at 44 µM.
Turning to `O=C(/C=C/c1ccccc1)Oc1cc2c3cc(OC(=O)/C=C/c4ccccc4)c(=O)c4cccc(c5cccc(c1=O)c52)c43`, the EC50 (in the experiment with KB 3-1; in experiment [6]) was 5.5 µg/mL (≈ 9.57 µM) throughout. In addition, the PKC in experiment [4] is > 40 µM.
Turning to `CC(=O)Oc1ccc2c3ccc(OC(C)=O)c4c(=O)cc(OC(C)=O)c(c5c(OC(C)=O)cc(=O)c1c25)c43`, in experiment [3], the PKC was > 218 µM.
As to `COc1cc(C(=O)Oc2cc3c4cc(OC(=O)c5cc(OC)c(OC)c(OC)c5)c(=O)c5cccc(c6cccc(c2=O)c63)c54)cc(OC)c1OC`, the PKC in experiment [4] is > 40 µM.
